Measurements: paper PMC4465239 (Journal of autoimmunity, 2013)
Like-named read-outs stand apart in the source and are kept apart here. Where no end group is shown, it is not given here. fluorescein = fluorescein label at the C-terminus

Assays:
I-A^g7 = assay: Half life of peptide:MHC interaction; format: binding, mouse; conditions: HPSEC, 37°C
Method in brief: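 I-Ag7 monomer (1 µM) was loaded with 10 µM C-terminally fluoresceinated peptide for 24–72h at 37°C in 100mM citrate phosphate pH 5, 0.2% NP-40, 0.02% azide, 10mM EDTA and protease inhibitors. Free peptide was removed on a BSA-blocked G-50 spin column, and 2mM unlabelled competitor peptide was added. Samples dissociated at 37°C, were resolved by size-exclusion HPLC with fluorescence detection, and t½ = ln2/decay slope.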

BDC-2.5 T cells [1] = assay: Proliferation of anergized cells with or without exogenous IL-2; format: cell-based, mouse; conditions: for proliferation on mimotope rechallenge with IL-2: with 3.5ng/well recombinant IL-2, mimotope+IL-2 vs. variant+IL-2 p=0.001; for proliferation on mimotope rechallenge without IL-2: without exogenous IL-2, mimotope vs. variant p=0.05
Method in brief: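 Anergy was induced as follows: 14 d with 1µM mimotope, then 14 d with 1µM mimotope or 10µM variant plus irradiated APC. Cells were rechallenged with irradiated syngeneic splenocytes and graded mimotope, with or without 3.5ng/well recombinant mouse IL-2, for 48h at 37°C. [3H]thymidine (0.4µCi/well) was added for a further 18h. Stimulation index = stimulated CPM/unstimulated CPM. One-way ANOVA with Bonferroni post test.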

BDC-2.5 T cells [2] = format: cell-based, mouse
Method in brief: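 BDC-2.5 splenocytes were primed 14 d with 1µM mimotope, Ficoll-purified, then restimulated 14 d with irradiated (3000 rad) syngeneic splenocytes plus 1µM mimotope or 10µM variant. They were then challenged with graded mimotope and irradiated splenocytes at 37°C. After 48h, 0.4µCi/well [3H]thymidine was added and incorporation counted 18h later. Four independent experiments in duplicate; mean ± SEM; Student's t test.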

[3] = biological target: I-A^g7 monomer (class II MHC of the NOD mouse) (mouse (NOD)); assay: SEC

Molecule | stability of complex with I-A^g7 (I-A^g7) | proliferation on mimotope rechallenge with IL-2 (BDC-2.5 T cells [1]) | proliferation on mimotope rechallenge without IL-2 (BDC-2.5 T cells [1]) | half life of the peptide:MHC complex [3] | also measured
AHHPIWARMDA [mimotope, reference compound] | extremely stable complex | maintained a normal dose response to agonist stimulation | typical proliferation profile | – | background proliferation with IL-2, no peptide rechallenge (BDC-2.5 T cells [1]; cells not stimulated with peptide, plus 3.5ng/well recombinant IL-2): increased background proliferation
AHYPIPADMDV [YPDV] | much less stable complex | did not exhibit proliferation above background | little proliferation above background | – | induction of anergy (BDC-2.5 T cells [2]): sufficient to induce an anergic phenotype; induction of anergy (BDC-2.5 T cells [2]; listed as MHC variant peptide): can induce anergy in BDC-2.5 T cells
AHHPIWARMDA-fluorescein [BDC-2.5 mimotope peptide …] | – | – | – | > 36 h | –
AHYPIPADMDV-fluorescein [YPDV MHC variant peptide …] | – | – | – | 4 h | –
IL-2: recombinant mouse IL-2 (protein, UniProt P04351 21-169, looked up) Interleukin-2: APTSSSTSSSTAEAQQQQQQQQQQQQHLEQLLMDLQELLSRMENYRNLKLPRMLTFKFYLPKQATELKDLQCLEDELGPLRHVLDLTQSKSFQLEDAENFISNIRVTVVKLKGSDNTFECQFDDESATVVDFLRRWIAFCQSIISTSPQ | – | – | – | – | rescue of proliferation of anergized T cells by IL-2 (BDC-2.5 T cells [1]; exogenous recombinant IL-2, 3.5ng/well): does not rescue proliferation of anergized T cells
